# Source: paper PMC10644204 (Pharmacology Research & Perspectives, 2023)
# “And” between values parts separate entries of the source, which are not always exact repeats. Identical values can stand only once. “Also recorded” adds a separate entry of the source. Like-named read-outs stand apart in the source and are kept apart here.
# Assays:
# dogs = details: single dose of GSK'254 17 mg kg^−1, cited from earlier work
# [1] = GSK'254 200 mg QD, healthy participants, previous studies; cited from earlier work
# [2] = GSK'254 200 mg QD, treatment-naive people living with HIV-1; cited from earlier work
# [3] = system: healthy participants and people living with HIV‐1; details: short-term administration; cited from earlier work
# [4] = Plasma pharmacokinetics, part 2 main QTc study; assay type: in vivo, human; details: for Cτ, geometric mean (%CVb): moderate-fat meal, Day 7, n = 40
# Summary of the method: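 Moderate-fat meal 30 min before each dose. Plasma sampled predose on Days 1, 5, 6 and 7, and on Day 7 at 0.5–24 h postdose. Test compound assayed by validated UHPLC-MS/MS (3.00–1000 ng mL−1).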
# healthy participants [5] = assay type: in vivo, human
# HIV‐1 = details: GSK'254 200 mg QD, treatment-naive people living with HIV-1, phase IIa; cited from earlier work
# healthy participants [6] = experiment: Safety assessments; assay type: in vivo, human
# Summary of the method: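 Part 2 healthy participants confined from Day −2 of period 1 to Day 9 of period 4. […] AEs monitored throughout, recording duration, severity, causality and outcome, alongside safety ECGs, laboratory tests, physical examination and vital signs.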
# [7] = GSK'254 500 mg QD, 24 h post-dose
# [8] = part 2, GSK'254 100 mg (N = 40)
compound,measurement,setting,value
C=C(C)[C@@H]1CC[C@]2(NCCN3CCS(=O)(=O)CC3)CC[C@]3(C)[C@H](CC[C@@H]4[C@@]5(C)CC=C(C6=CC[C@@](CF)(C(=O)O)CC6)C(C)(C)[C@@H]5CC[C@]43C)[C@@H]12 [GSK'254],Maximum concentration,dogs; dog,7960 ng/mL
same,QT interval effects,"dogs; dogs, telemetry",minimal QT interval effects were observed in one dog
same,Geometric mean Cmax,[1],1040 to 1780 ng/mL
same,Geometric mean Cmax,[2],1860 ng/mL
same,Tolerability,[3],generally well tolerated
same,AUC,"[4]; human, plasma, oral, 100 mg",13800 ng·h/mL
same,AUC,"[4]; human, plasma, oral, 500 mg",67500 ng·h/mL
same,Cmax,"[4]; human, plasma, oral, 500 mg",4260 ng/mL
same,"Cτ, geometric mean (%CVb)","[4]; part 2, GSK'254 100 mg QD 7 days",460 ng mL^−1 and 460 (40.3) ng mL^−1
same,"Cτ, geometric mean (%CVb)","[4]; part 2, GSK'254 500 mg QD 7 days",2140 ng mL^−1 and 2140 (46.6) ng mL^−1
same,Geometric mean steady-state exposure values with GSK'254 500 mg relative to GSK'254 100 mg,"[4]; part 2, QD 7 days",~ 5 fold
same,"Clinically relevant effects on cardiac parameters (QTc prolongation, HR, cardiac conduction)",healthy participants [5]; GSK'254 100 mg QD,"No clinically relevant effects on cardiac parameters; also recorded: No clinically relevant effects on QTc prolongation, HR, or cardiac conduction"
same,Observations of ΔQTcF >30 ms,healthy participants [5]; GSK'254 100 mg QD,no participants
same,Outliers in HR changes (HR >100 bpm with a >25% increase in ΔHR),healthy participants [5]; GSK'254 100 mg QD,one participant at one time point
same,Reports of QTcF >450 to ≤480 ms,healthy participants [5]; GSK'254 100 mg QD,one participant (one time point)
same,"LS mean ΔΔHR, lowest across time points","healthy participants [5]; GSK'254 100 mg QD, 0.5 h post-dose, Day 7",−0.2 (−2.17–1.67) bpm
same,"LS mean ΔΔHR, highest across time points","healthy participants [5]; GSK'254 100 mg QD, 24 h post-dose, Day 7",2.6 (0.70–4.53) bpm
same,"ΔΔQTcF, LS mean (90% CI)","healthy participants [5]; GSK'254 100 mg QD, Day 7, 0.5 h","1.0 (−1.60, 3.59) ms"
same,"ΔΔQTcF, LS mean (90% CI)","healthy participants [5]; GSK'254 100 mg QD, Day 7, 1 h","0.6 (−2.06, 3.33) ms"
same,"ΔΔQTcF, LS mean (90% CI)","healthy participants [5]; GSK'254 100 mg QD, Day 7, 2 h","1.7 (−1.27, 4.73) ms"
same,"ΔΔQTcF, LS mean (90% CI)","healthy participants [5]; GSK'254 100 mg QD, Day 7, 3 h","1.5 (−1.45, 4.51) ms"
same,"ΔΔQTcF, LS mean (90% CI)","healthy participants [5]; GSK'254 100 mg QD, Day 7, 4 h","1.0 (−1.59, 3.54) ms"
same,"ΔΔQTcF, LS mean (90% CI)","healthy participants [5]; GSK'254 100 mg QD, Day 7, 4.5 h","1.0 (−1.73, 3.82) ms"
same,"ΔΔQTcF, LS mean (90% CI)","healthy participants [5]; GSK'254 100 mg QD, Day 7, 5 h","0.2 (−2.44, 2.80) ms"
same,"ΔΔQTcF, LS mean (90% CI)","healthy participants [5]; GSK'254 100 mg QD, Day 7, 6 h","1.7 (−1.58, 4.97) ms"
same,"ΔΔQTcF, LS mean (90% CI)","healthy participants [5]; GSK'254 100 mg QD, Day 7, 8 h","−0.8 (−3.54, 1.90) ms"
same,"ΔΔQTcF, LS mean (90% CI)","healthy participants [5]; GSK'254 100 mg QD, Day 7, 10 h","0.2 (−2.30, 2.65) ms"
same,"ΔΔQTcF, LS mean (90% CI)","healthy participants [5]; GSK'254 100 mg QD, Day 7, 12 h","0.5 (−2.43, 3.35) ms"
same,"ΔΔQTcF, LS mean (90% CI)","healthy participants [5]; GSK'254 100 mg QD, Day 7, 24 h","0.1 (−2.66, 2.76) ms"
same,"ΔΔQTcF, LS mean (90% CI)","healthy participants [5]; GSK'254 100 mg QD, Day 7, […]","1.4 (−1.30, 4.13) ms"
same,"ΔΔQTcF, LS mean (90% CI)","healthy participants [5]; GSK'254 100 mg QD, Day 7, pre-dose","1.4 (−0.88, 3.77) ms"
same,Maximum LS mean ΔΔQTcF,"healthy participants [5]; GSK'254 100 mg QD, at 2 and 6 h post-dose on Day 7",1.7 ms
same,Upper bound of the 90% CI of LS mean ΔΔQTcF,"healthy participants [5]; GSK'254 100 mg QD, through 24 h post-dose on Day 7",< 10 ms
same,Observations of ΔQTcF >30 ms,healthy participants [5]; GSK'254 500 mg QD,two participants (three time points)
same,Outliers in HR changes (HR >100 bpm with a >25% increase in ΔHR),healthy participants [5]; GSK'254 500 mg QD,one participant at one time point
same,Reports of QTcF >450 to ≤480 ms,healthy participants [5]; GSK'254 500 mg QD,one participant (one time point)
same,Largest LS mean ΔΔHR,"healthy participants [5]; GSK'254 500 mg QD, 10 h post-dose on Day 7",5.1 bpm
same,"LS mean placebo-corrected change from baseline in PR, lowest across post-dose time points",healthy participants [5]; [7],−1.8 (−4.00–0.36) ms
same,"LS mean placebo-corrected change from baseline in QRS, maximum value",healthy participants [5]; [7],1.4 ms
same,"ΔΔQTcF, LS mean (90% CI)","healthy participants [5]; GSK'254 500 mg QD, Day 7, 0.5 h","7.2 (4.59, 9.83) ms"
same,"ΔΔQTcF, LS mean (90% CI)","healthy participants [5]; GSK'254 500 mg QD, Day 7, 1 h","4.1 (1.34, 6.79) ms"
same,"ΔΔQTcF, LS mean (90% CI)","healthy participants [5]; GSK'254 500 mg QD, Day 7, 2 h","6.5 (3.46, 9.55) ms"
same,"ΔΔQTcF, LS mean (90% CI)","healthy participants [5]; GSK'254 500 mg QD, Day 7, 3 h","8.1 (5.06, 11.09) ms"
same,"ΔΔQTcF, LS mean (90% CI)","healthy participants [5]; GSK'254 500 mg QD, Day 7, 4 h","8.6 (6.03, 11.22) ms"
same,"ΔΔQTcF, LS mean (90% CI)","healthy participants [5]; GSK'254 500 mg QD, Day 7, 4.5 h","10.6 (7.75, 13.38) ms"
same,"ΔΔQTcF, LS mean (90% CI)","healthy participants [5]; GSK'254 500 mg QD, Day 7, 5 h","9.6 (6.92, 12.24) ms"
same,"ΔΔQTcF, LS mean (90% CI)","healthy participants [5]; GSK'254 500 mg QD, Day 7, 6 h","8.6 (5.27, 11.89) ms"
same,"ΔΔQTcF, LS mean (90% CI)","healthy participants [5]; GSK'254 500 mg QD, Day 7, 8 h","8.1 (5.34, 10.85) ms"
same,"ΔΔQTcF, LS mean (90% CI)","healthy participants [5]; GSK'254 500 mg QD, Day 7, 10 h","8.6 (6.14, 11.15) ms"
same,"ΔΔQTcF, LS mean (90% CI)","healthy participants [5]; GSK'254 500 mg QD, Day 7, 12 h","6.0 (3.07, 8.89) ms"
same,"ΔΔQTcF, LS mean (90% CI)","healthy participants [5]; GSK'254 500 mg QD, Day 7, 24 h","7.7 (4.94, 10.45) ms"
same,"ΔΔQTcF, LS mean (90% CI)","healthy participants [5]; GSK'254 500 mg QD, Day 7, […]","9.2 (6.44, 11.93) ms"
same,"ΔΔQTcF, LS mean (90% CI)","healthy participants [5]; GSK'254 500 mg QD, Day 7, pre-dose","7.1 (4.74, 9.46) ms"
same,"LS mean placebo-corrected change from baseline in PR, highest across post-dose time points","healthy participants [5]; GSK'254 500 mg QD, […] post-dose",3.2 (0.86–5.57) ms
same,Maximum LS mean ΔΔQTcF,"healthy participants [5]; GSK'254 500 mg QD, at 4.5 h post-dose on Day 7",10.6 ms and 10.6 (7.75–13.38) ms
same,Clinically relevant effects on heart rate or cardiac conduction (PR and QRS intervals),healthy participants [5]; both GSK'254 doses (100 and 500 mg QD),Neither GSK'254 dose had clinically relevant effects on heart rate or cardiac conduction; also recorded: neither GSK'254 dose had a clinically relevant effect on cardiac conduction (PR and QRS intervals) or HR
same,Mean reduction from baseline in HIV-1 RNA,HIV‐1,2 log10 copies/mL
same,Tolerability,"healthy participants [6]; both GSK'254 doses, short-term administration, all AEs mild in intensity",generally well tolerated
same,AE: Abdominal pain,healthy participants [6]; [8],0 n (%)
same,AE: Acne,healthy participants [6]; [8],2 (5) n (%)
same,AE: Diarrhea,healthy participants [6]; [8],0 n (%)
same,AE: Gastrointestinal disorders,healthy participants [6]; [8],1 (3) n (%)
